Measurements from ChEMBL document CHEMBL4052629, “Scutellarin derivatives as apoptosis inducers: Design, synthesis and biological evaluation” (Eur J Med Chem, 2017).
The source made the active and inactive calls. The rule behind the calls is not given here.

What was measured:
[1] = tested on: PC-3; experiment: Cell cycle arrest in human PC3 cells assessed as accumulation at G2/M phase at 0.16 uM after 72 hrs by propidium iodide staining-based flow cytometric analysis (reference value: 10.19%); format: functional
In short: (§1)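 Concentrations used were 0, 0.3, 0.6 and 1.2 μM in HepG2 and 0, 0.16, 0.31 and 1.25 μM in PC-3, with untreated cells as control, for 72 h. Cells were trypsinized, washed in PBS, fixed in cold ethanol at 4 °C overnight, then incubated 30 min in PBS containing RNase A and propidium iodide. DNA content was read by flow cytometry to give phase distribution.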

[2] = tested on: PC-3; experiment: Cell cycle arrest in human PC3 cells assessed as accumulation at G1 phase at 0.31 uM after 72 hrs by propidium iodide staining-based flow cytometric analysis (reference value: 53.36%); format: functional; in short: as §1
[3] = tested on: PC-3; experiment: Cell cycle arrest in human PC3 cells assessed as accumulation at G2/M phase at 0.31 uM after 72 hrs by propidium iodide staining-based flow cytometric analysis (reference value: 10.19%); format: functional; in short: as §1
[4] = tested on: PC-3; experiment: Induction of apoptosis in human PC3 cells assessed as chromatin condensation at 0.16 to 1.25 uM after 48 hrs by Hoechst 33258 staining-based fluorescent microscopic analysis; format: functional, cell-based
In short: (§2)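 PC-3 cells grown on sterile cover slips were exposed to 0, 0.16, 0.31 or 1.25 μM, or vehicle, for 48 h. Then fixed with 4% paraformaldehyde for 10 min, washed twice in PBS, stained with Hoechst 33258 for 5 min and washed again. Nuclei imaged at 350 nm excitation and 460 nm emission.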

[5] = tested on: PC-3; experiment: Induction of apoptosis in human PC3 cells assessed as nuclear fragmentation at 0.16 to 1.25 uM after 48 hrs by Hoechst 33258 staining-based fluorescent microscopic analysis; format: functional, cell-based; in short: as §2
[6] = tested on: PC-3; experiment: Induction of apoptosis in human PC3 cells assessed as viable cells at 0.16 uM after 72 hrs by Annexin V-APC/7-AAD or propidium iodide staining-based flow cytometric analysis (reference value: 88.74%); format: functional; conditions: PC-3, 72 h, read-out: Activity
[7] = tested on: PC-3; experiment: Induction of apoptosis in human PC3 cells assessed as early apoptotic cells at 0.31 uM after 72 hrs by Annexin V-APC/7-AAD or propidium iodide staining-based flow cytometric analysis (reference value: 4.09%); format: functional
[8] = tested on: L02; experiment: Induction of apoptosis in human LO2 cells assessed as early apoptotic cells at 1.25 uM after 72 hrs by Annexin V-FITC/7-AAD or propidium iodide staining-based flow cytometric analysis (reference value: 3.65%); format: cell-based; conditions: l02, 72 h
[9] = tested on: HepG2; experiment: Cell cycle arrest in human HepG2 cells assessed as accumulation at G1 phase at 0.3 uM after 72 hrs by propidium iodide staining-based flow cytometric analysis (reference value: 34%); format: functional; in short: as §1
[10] = tested on: HepG2; experiment: Cell cycle arrest in human HepG2 cells assessed as accumulation at G2/M phase at 0.3 uM after 72 hrs by propidium iodide staining-based flow cytometric analysis (reference value: 21.4%); format: functional; in short: as §1
[11] = tested on: HepG2; experiment: Cell cycle arrest in human HepG2 cells assessed as accumulation at S phase at 0.3 uM after 72 hrs by propidium iodide staining-based flow cytometric analysis (reference value: 44.6%); format: functional; in short: as §1
[12] = tested on: HepG2; experiment: Cell cycle arrest in human HepG2 cells assessed as accumulation at G2/M phase at 0.6 uM after 72 hrs by propidium iodide staining-based flow cytometric analysis (reference value: 21.4%); format: functional; in short: as §1
[13] = tested on: HepG2; experiment: Cell cycle arrest in human HepG2 cells assessed as accumulation at S phase at 0.6 uM after 72 hrs by propidium iodide staining-based flow cytometric analysis (reference value: 44.6%); format: functional; in short: as §1
[14] = tested on: HepG2; experiment: Induction of apoptosis in human HepG2 cells assessed as cell shrinkage at 0.3 to 0.6 uM after 48 hrs by Hoechst 33258 staining-based fluorescent microscopic analysis; format: functional
In short: (§3)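 HepG2 cells grown on coverslips were treated for 48 h at 0.3, 0.6 or 1.2 μM, then fixed in 4% paraformaldehyde for 10 min. After PBS washes, cells were stained with Hoechst 33258 for 5 min and washed again. Nuclear morphology was examined by fluorescence imaging at 350 nm excitation and 460 nm emission.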

[15] = tested on: HepG2; experiment: Induction of apoptosis in human HepG2 cells assessed as rupture of cell membrane at 1.2 uM after 48 hrs by Hoechst 33258 staining-based fluorescent microscopic analysis; format: functional
In short: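 HepG2 cells on sterile cover slips in 6-well plates exposed to 0, 0.3, 0.6 or 1.2 μM, or vehicle, for 48 h. Fixed in 4% paraformaldehyde for 10 min, PBS-washed, stained with Hoechst 33258 for 5 min. Nuclear morphology and adherent cell number viewed at 350 nm excitation / 460 nm emission. Non-treated cells served as control.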

[16] = tested on: HepG2; experiment: Induction of apoptosis in human HepG2 cells assessed as nuclear fragmentation at 1.2 uM after 48 hrs by Hoechst 33258 staining-based fluorescent microscopic analysis; format: functional, cell-based; in short: as §3
[17] = tested on: HepG2; experiment: Cell cycle arrest in human HepG2 cells assessed as accumulation at S phase after 72 hrs by propidium iodide staining-based flow cytometric analysis; format: functional; in short: as §1
[18] = tested on: HepG2; experiment: Induction of apoptosis in human HepG2 cells assessed as necrotic cells at 0.3 uM after 72 hrs by Annexin V-APC/7-AAD or propidium iodide staining-based flow cytometric analysis (reference value: 1.87%); format: functional
[19] = tested on: HepG2; experiment: Induction of apoptosis in human HepG2 cells assessed as viable cells at 0.6 uM after 72 hrs by Annexin V-APC/7-AAD or propidium iodide staining-based flow cytometric analysis (reference value: 90.08%); format: functional; conditions: HepG2, 72 h, read-out: Activity
[20] = tested on: HepG2; experiment: Induction of apoptosis in human HepG2 cells assessed as necrotic cells at 0.6 uM after 72 hrs by Annexin V-APC/7-AAD or propidium iodide staining-based flow cytometric analysis (reference value: 1.87%); format: functional
[21] = tested on: HepG2; experiment: Induction of apoptosis in human HepG2 cells assessed as late apoptotic cells at 1.2 uM after 72 hrs by Annexin V-APC/7-AAD or propidium iodide staining-based flow cytometric analysis (reference value: 4.14%); format: functional
[22] = tested on: HepG2; experiment: Induction of apoptosis in human HepG2 cells assessed as necrotic cells at 1.2 uM after 72 hrs by Annexin V-APC/7-AAD or propidium iodide staining-based flow cytometric analysis (reference value: 1.87%); format: functional
[23] = tested on: HepG2; experiment: Induction of apoptosis in human HepG2 cells assessed as reduction in mitochondrial membrane potential at 1.2 uM after 48 hrs by JC-1 staining-based flow cytometric analysis (reference value: 1.6%); format: functional; parameters: scale not given: the % may be the effect or the level left
In short: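 HepG2 cells cultured overnight, then incubated in triplicate with 0, 0.3, 0.6 or 1.2 μM, or vehicle, for 48 h. Stained with the cationic dye JC-1. Flow cytometry gave the percentage of cells with healthy versus collapsed mitochondrial membrane potential.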

[24] = tested on: HepG2; experiment: Induction of apoptosis in human HepG2 cells assessed as reduction in Hsp60 expression levels at 2 uM after 24 hrs by membrane-based sandwich immunoassay; format: functional, cell-based
In short: (§4)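 HepG2 cells treated at 2 μM for 24 h; protein extracts prepared per the kit protocol. Relative levels of 35 apoptosis-related proteins measured with a human apoptosis antibody array.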

[25] = tested on: HepG2; experiment: Induction of apoptosis in human HepG2 cells assessed as reduction in HO-1 expression levels at 2 uM after 24 hrs by membrane-based sandwich immunoassay; format: functional, cell-based; in short: as §4
[26] = tested on: HepG2; experiment: Induction of apoptosis in human HepG2 cells after 72 hrs by Annexin V-APC/7-AAD or propidium iodide staining-based flow cytometric analysis; format: functional, cell-based

Structure (SMILES): COc1ccc(-c2cc(=O)c3c(O)c(OC)c(O[C@@H]4O[C@H](C(=O)NCCOc5no[n+]([O-])c5S(=O)(=O)c5ccccc5)[C@@H](O)[C@H](O)[C@H]4O)cc3o2)cc1
- Activity [1]: 11.62%
- Activity [2]: 43.22%
- Activity [3]: 13.48%
- Activity [4]: Active
- Activity [5]: Active
- viability at 0.16 µM [6]: 79.1%
- Activity [7]: 13.2%
- Activity [8]: 17.35%

Structure (SMILES): O=C(NCCCOc1no[n+]([O-])c1S(=O)(=O)c1ccccc1)[C@H]1O[C@@H](Oc2cc3oc(-c4ccc(OCc5ccccc5)cc4)cc(=O)c3c(O)c2OCc2ccccc2)[C@H](O)[C@@H](O)[C@@H]1O
- Activity [9]: 32.13%
- Activity [10]: 20.73%
- Activity [11]: 47.14%
- Activity [12]: 17.54%
- Activity [13]: 50.45%
- Activity [14]: Active
- Activity [15]: Active
- Activity [16]: Active
- Activity [17]: Dose-dependent effect
- Activity [18]: 3.85%
- viability at 0.6 µM [19]: 64.6%
- Activity [20]: 2.31%
- Activity [21]: 39.16%
- Activity [22]: 5.62%
- Activity [23]: 58.47%
- Activity [24]: Active
- Activity [25]: Active
- Activity [26]: Dose-dependent effect
